Experimental findings from ChEMBL document CHEMBL3098034, “Synthesis and biological evaluation of α-hydroxyalkylphosphonates as new antimicrobial agents” (Bioorg Med Chem Lett, 2014) are described below.

Converted amounts (≈) assume the structure as drawn. The source made the active and inactive calls.

The subject of one test is Human alphaherpesvirus 2. The test can be described thus: Antiviral activity against Herpes simplex virus 2 G. Type of test: functional, organism-based. The conditions noted are these: Human alphaherpesvirus 2, strain G.
The test system of test [1] is Bacillus cereus. The experiment in a line: Antibacterial activity against Bacillus cereus ATCC 11778 at 10 ug by disc diffusion method. In kind it is functional.
Test [2] relates to Bacillus cereus. The experiment in a line: Antibacterial activity against Bacillus cereus ATCC 11778 after 24 hrs by broth microdilution method. The conditions noted are these: ATCC 11778, 24 h. In kind it is functional. The procedure, abridged:
(§1)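 MIC (lowest concentration preventing growth) determined per CLSI specifications, with fosfomycin, ceftriaxone, ciprofloxacin and chloramphenicol run as reference drugs; S. aureus ATCC 29213 used as quality-control strain.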
A general note: Dilution methods test growth across graded concentrations, often in twofold steps.

In test [3] the test system is Acinetobacter haemolyticus. The experiment in a line: Antibacterial activity against vancomycin-resistant Acinetobacter haemolyticus BW62 after 24 hrs by broth microdilution method. Type of test: functional. The conditions noted are these: BW62, 24 h. The method, boiled down:
as §1

The test system of test [4] is Escherichia coli. The experiment in a line: Antibacterial activity against multidrug-resistant Escherichia coli BW54 at 10 ug by disc diffusion method. In kind it is functional. (In general: A growth-free zone around the sample is the usual read-out of agar diffusion tests.)
Test [5] relates to Escherichia coli. The experiment in a line: Antibacterial activity against ESBL-producing Escherichia coli BW55 at 10 ug by disc diffusion method. In kind it is functional.
The subject of test [6] is Acinetobacter haemolyticus. The test can be described thus: Bactericidal activity against vancomycin-resistant Acinetobacter haemolyticus BW62 after 24 hrs by CFU counting assay. In kind it is functional. The conditions noted are these: BW62, 24 h. The procedure, abridged: (§2)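 MBC (lowest concentration killing the pathogen) determined per CLSI specifications, with fosfomycin, ceftriaxone, ciprofloxacin and chloramphenicol run as reference drugs; S. aureus ATCC 29213 used as quality-control strain.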

For test [7], the system named is Escherichia coli. The test can be described thus: Bactericidal activity against ESBL-producing Escherichia coli BW55 after 24 hrs by CFU counting assay. In kind it is functional. The settings on record: BW55, 24 h. The procedure, abridged: as §2
Test [8] deals with Stenotrophomonas maltophilia. The test can be described thus: Antibacterial activity against multidrug-resistant Stenotrophomonas maltophilia D457R at 10 ug by disc diffusion method. In kind it is functional.
The subject of test [9] is Escherichia coli. The experiment in a line: Antibacterial activity against ESBL-producing Escherichia coli BW55 after 24 hrs by broth microdilution method. Type of test: functional. The settings on record: BW55, 24 h. The method, boiled down:
as §1

For test [10], the system named is Staphylococcus aureus. The test can be described thus: Bactericidal activity against methicillin-resistant Staphylococcus aureus BW61 after 24 hrs by CFU counting assay. Type of test: functional. The conditions noted are these: BW61, 24 h. The method, boiled down: as §2
Test [11] concerns Stenotrophomonas maltophilia. The test can be described thus: Antibacterial activity against multidrug-resistant Stenotrophomonas maltophilia D457R after 24 hrs by broth microdilution method. In kind it is functional. The method, boiled down:
as §1

Test [12] concerns Escherichia coli. The experiment in a line: Bactericidal activity against multidrug-resistant Escherichia coli BW54 after 24 hrs by CFU counting assay. In kind it is functional. The settings on record: BW54, 24 h. The method, boiled down:
as §2

Test [13] deals with Bacillus cereus. The experiment in a line: Bactericidal activity against Bacillus cereus ATCC 11778 after 24 hrs by CFU counting assay. In kind it is functional. The conditions noted are these: ATCC 11778, 24 h. The method, boiled down:
as §2

The subject of test [14] is Staphylococcus aureus. The test can be described thus: Bactericidal activity against Staphylococcus aureus ATCC 29213 after 24 hrs by CFU counting assay. Type of test: functional. The conditions noted are these: ATCC 29213, 24 h. The method, boiled down:
as §2

Test [15] relates to Staphylococcus aureus. The test can be described thus: Antibacterial activity against methicillin-resistant Staphylococcus aureus BW61 after 24 hrs by broth microdilution method. In kind it is functional. The conditions noted are these: BW61, 24 h. The procedure, abridged: as §1
In test [16] the test system is Stenotrophomonas maltophilia. The experiment in a line: Bactericidal activity against multidrug-resistant Stenotrophomonas maltophilia D457R after 24 hrs by CFU counting assay. In kind it is functional. The method, boiled down: as §2
The test system of test [17] is Staphylococcus aureus. The test can be described thus: Antibacterial activity against Staphylococcus aureus ATCC 29213 at 10 ug by disc diffusion method. Type of test: functional. The conditions noted are these: read-out: IZ.
Test [18] has as its system Pseudomonas aeruginosa. The test can be described thus: Antibacterial activity against multidrug-resistant Pseudomonas aeruginosa PAO1 after 24 hrs by broth microdilution method. Type of test: functional. The settings on record: PAO1, 24 h. The procedure, abridged:
as §1

The subject of test [19] is Acinetobacter haemolyticus. The test can be described thus: Antibacterial activity against vancomycin-resistant Acinetobacter haemolyticus BW62 at 10 ug by disc diffusion method. Type of test: functional.
The subject of test [20] is Escherichia coli. The experiment in a line: Antibacterial activity against multidrug-resistant Escherichia coli BW54 after 24 hrs by broth microdilution method. In kind it is functional. The settings on record: BW54, 24 h. The procedure, abridged:
as §1

For test [21], the system named is Pseudomonas aeruginosa. The experiment in a line: Antibacterial activity against multidrug-resistant Pseudomonas aeruginosa PAO1 at 10 ug by disc diffusion method. Type of test: functional.
Test [22] deals with Pseudomonas aeruginosa. The experiment in a line: Bactericidal activity against multidrug-resistant Pseudomonas aeruginosa PAO1 after 24 hrs by CFU counting assay. In kind it is functional. The settings on record: PAO1, 24 h. The method, boiled down: as §2
Test [23] relates to Staphylococcus aureus. The test can be described thus: Antibacterial activity against Staphylococcus aureus ATCC 29213 after 24 hrs by broth microdilution method. Type of test: functional. The settings on record: ATCC 29213, 24 h. The method, boiled down:
as §1

As for `Nc1ncnc2c1ncn2CCOCP(=O)(O)O` [ADEFOVIR], the IC50 in the test with Human alphaherpesvirus 2 turned out to be 77 µM.
On to `O=P(Oc1ccccc1)(Oc1ccccc1)[C@](O)(CCl)c1ccc(Cl)cc1`, for which the zone of inhibition at 10 µg/disc was found to be 9 mm in the test on Bacillus cereus [1] (read-out: IZ); 9 mm in the test with Escherichia coli [4] (read-out: IZ); 10 mm in the test on Escherichia coli [5] (read-out: IZ); 11 mm in [8] (read-out: IZ); 9 mm in the test on Staphylococcus aureus [17]; 7 mm in test [19] (read-out: IZ). Besides, in the test with Pseudomonas aeruginosa [21] (read-out: IZ), the zone of inhibition at 10 µg/disc is 10 mm. The minimal inhibitory concentration (MIC) against Bacillus cereus [2] was 32 µg/mL (≈ 75.6 µM); in [3], 64 µg/mL (≈ 151 µM); against Escherichia coli [9], 32 µg/mL (≈ 75.6 µM); in test [11], 32 µg/mL (≈ 75.6 µM); against Staphylococcus aureus [15], 32 µg/mL (≈ 75.6 µM); against Pseudomonas aeruginosa [18], 128 µg/mL (≈ 302 µM). The MIC in the test with Escherichia coli [20] stood at 64 µg/mL (≈ 151 µM); with Staphylococcus aureus [23], 32 µg/mL (≈ 75.6 µM). For the same compound, the MBC in test [6] was 128 µg/mL (≈ 302 µM); in the test with Escherichia coli [7], 64 µg/mL (≈ 151 µM); against Staphylococcus aureus [10], 64 µg/mL (≈ 151 µM); in the test with Escherichia coli [12] it was 64 µg/mL (≈ 151 µM); against Bacillus cereus [13], 32 µg/mL (≈ 75.6 µM); with Staphylococcus aureus [14] it was 64 µg/mL (≈ 151 µM). The minimum bactericidal concentration (MBC) in test [16] was 64 µg/mL (≈ 151 µM); with Pseudomonas aeruginosa [22], 128 µg/mL (≈ 302 µM).
On to `O=P(Oc1ccccc1)(Oc1ccccc1)[C@@]1(O)CCC[C@@H]1Cl` (mixture of isomers), for which the outcome (in the test with Bacillus cereus [1]; in the test on Escherichia coli [4]; with Escherichia coli [5]; in test [8]; in test [19]; in the test on Pseudomonas aeruginosa [21]) was inactive. Also, the MIC amounted to 128 µg/mL against Bacillus cereus [2]; 128 µg/mL in [3]; 128 µg/mL against Escherichia coli [9]; 128 µg/mL in test [11]; 256 µg/mL in the test with Staphylococcus aureus [15]; 256 µg/mL against Pseudomonas aeruginosa [18]. Besides, the MIC against Escherichia coli [20] is 128 µg/mL; against Staphylococcus aureus [23], 256 µg/mL. Besides, the MBC is 256 µg/mL in test [6]; 256 µg/mL with Escherichia coli [7]; at least 256 µg/mL against Staphylococcus aureus [10]; 256 µg/mL against Escherichia coli [12]; 256 µg/mL against Bacillus cereus [13]; at least 256 µg/mL against Staphylococcus aureus [14]. In addition, the MBC (in test [16]; with Pseudomonas aeruginosa [22]) was 256 µg/mL each time. Also, the zone of inhibition at 10 µg/disc in the test on Staphylococcus aureus [17] worked out at 8 mm.

In general, IC50 refers to the point on the concentration scale where inhibition reaches its midpoint. A higher IC50 goes with weaker potency. As a reminder, the MIC is the lowest concentration found to suppress growth. Lower therefore signals inhibition by little substance. One may read the MBC as the smallest concentration meeting the test's criterion for killing.
